# Assay outcomes (PubChem)
# The entries come from a sample that favours hits as a whole.
# ERp5 block – blocks human ERp5 reductase activity on insulin | inhibition, % at 9.99 µM | actives 0.05% (n = 350,000) | ERp5 insulin aggregation, absorbance 650 nm, 90 min | Q15084 | AID 651711;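 active = mean replicate inhibition above about 25%, with every replicate also reaching it, limit read from the data, passing the limit was not always enough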
# ERAP1 inh – blocks human ERAP1 aminopeptidase activity; recombinant ERAP1, Leu-AMC fluorescence, 60 min; inhibition, % at 10.7 µM; actives 0.15% (n = 340,000);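 active = mean replicate inhibition of at least 30%, or all replicates individually reaching that 30% level; inactive = mean below 30% and not every replicate reaching it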;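 also: 0% = neutral control wells and 100% = L-leucinethiol positive control wells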
# PDI inh – inhibitors of human protein disulfide isomerase; P07237; PDI insulin aggregation turbidity, A650, 90 min; inhibition, % at 10 µM; actives 0.052% (n = 350,000);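 active = mean inhibition across replicates of 30% or more, whatever share of single replicates reach that level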
# S100A4 MyoIIA – blocks human S100A4 binding to myosin IIA peptide | P26447 | S100A4/TAMRA-MyoIIA peptide fluorescence polarization | inhibition, % at 10.7 µM | actives 0.14% (n = 360,000) | AID 652163;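 active = mean inhibition of at least 70% across replicates, with every replicate also reaching that level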
# Target sequence (P26447 whole entry, looked up): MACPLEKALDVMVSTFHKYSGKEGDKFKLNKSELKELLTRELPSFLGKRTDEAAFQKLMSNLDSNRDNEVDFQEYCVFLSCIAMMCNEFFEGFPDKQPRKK
#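 Test system: S100A4 monomer protein. Medium: HEPES buffer with Ca2+, pH 7.2. Reagent: fluorescent myosin IIA peptide, 5 nM. Compound dosing: single-point compound testing. Timing: 5 min between mix addition and reading. Benchmarks: DMSO neutral and TFP positive wells.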
# FGF22 binding – FGF22 (human) thermal shift binding; Q9HCT0; AID 651658; recombinant FGF22 thermal shift, SYPRO orange fluorescence; percent of sucrose octasulfate shift, DMSO zero; activity (Tm shift, normalised), % at 9.99 µM; actives 1.5% (n = 340,000);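 active = mean Tm shift, scaled 0 neutral to 100 positive control, at about 1.3% or above, every replicate too, limit read from the data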
# Target sequence (Q9HCT0 whole entry, looked up): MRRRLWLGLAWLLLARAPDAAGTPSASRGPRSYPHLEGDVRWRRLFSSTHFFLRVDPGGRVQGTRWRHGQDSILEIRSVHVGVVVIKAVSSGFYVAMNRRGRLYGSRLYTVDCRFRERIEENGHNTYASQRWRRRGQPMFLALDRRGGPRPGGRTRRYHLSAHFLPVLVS
# * hit, by the source's call; . = no result shown; ! = repeats disagree.
SMILES,ERp5 block,ERAP1 inh,PDI inh,S100A4 MyoIIA,FGF22 binding
COC(=O)C(Cc1c[nH]c2ccccc12)N1CCS(=O)(=O)CC1 (configuration not stated),-1,2,11,1,0
COCC1OC(OC(C)C(O)c2cnc3nc(N)[nH]c(=O)c3n2)C(O)C(OC)C1O (configuration not stated),5,33*,.,-8,0
CCS(=O)(=O)Nc1ccc2c(c1)C(=O)N(C)C[C@H](OC)[C@H](C)CN(CCC(F)(F)F)[C@H](C)CO2,5,.,.,2,0
CCCN1[C@H](CO)[C@H](c2ccc(C3=CCCCC3)cc2)[C@@H]1CNS(C)(=O)=O,4,1,.,80*,.
COc1ccc(C2CCc3cc4c(cc3C2=NO)OCO4)cc1OC (configuration not stated),-8,3,-13,-1,43*
Cc1cc(C)c(N)c(C(=O)O)c1,3,-1,17,2,0
Cc1nc(SCC(=O)c2cc3ccccc3oc2=O)c(C#N)c(-c2cccs2)c1C(=O)Nc1ccccc1,0,3,1,-4,43*
Clc1ccccc1-c1ncc(-c2ccccc2)o1,2,4,-1,6,0
CC=Cc1ccc2n(c1=O)C[C@H]1N[C@@H]2[C@@H](C(=O)NC2CCCCC2)[C@@H]1CO (mixture of isomers),-3,0,.,0,0
CC[N+](C)(CC)CC(=O)OCC1C(C)C=C(C)CC1C (configuration not stated),1,106*,5,1,0
COC(=O)[C@@H](NC(=O)/C=C/c1ccc(OC)cc1)C(C)C,-15,1,-7,-3,43*
CNC(=S)NCC(O)c1ccc([N+](=O)[O-])cc1 (configuration not stated),-4,-4,5,-4,44*
COc1ccc2c3c([nH]c2c1)[C@@H](CO)N(Cc1ccccc1)CC31CN(C)C1,-7,71*,.,-3,0
COCC(=O)N(C)C[C@@H]1Oc2cc(C#CC(C)(C)O)ccc2S(=O)(=O)N([C@@H](C)CO)C[C@H]1C,15,0,.,-11,0
CC(C)(O)C#Cc1ccc(CN2CCN(Cc3ccsc3)C(CCO)C2)cc1 (configuration not stated),3,-3,5,3,43*
C[C@@H]1CN([C@@H](C)CO)C(=O)c2cc(C3=CCCCC3)cnc2O[C@H]1CN(C)C(=O)c1ccccn1,1,-1,.,-3,0
C[C@H](CO)N1C[C@H](C)[C@H](CN(C)Cc2ccc(C(F)(F)F)cc2)Oc2ccc(NC(=O)Nc3cccc4ccccc34)cc2CC1=O,64*,1,.,1,0
Cc1cc(C(=O)N2CCCC(N3CCN(c4cccc(Cl)c4)CC3)C2)nc(C)n1 (configuration not stated),3,-5,5,2,0
CCCCCCCCN1C(=O)[C@@H](CC(=O)N2CCN(C(=O)OCC)CC2)C[C@@]2(C(=O)OC)C1=C[C@H](C(C)(C)C)O[C@@H]2C,2,-5,.,-3,0
CC(C)=CC(=O)Nc1ccc(OCc2ccccc2)cc1,4,-3,-1,-1,74*
C[C@]12C[C@H](O)[C@@H]3c4ccc(O)cc4CCC3[C@@H]1CCC2=O (some centres not stated),0,3,1,2,0
CCN(CC)CCOC(c1ccccc1)c1ccc(C)cc1 (configuration not stated),-2,0,3,1,1
N#C[C@H]1N[C@@H](CO)[C@@H]1c1ccc(C#CC2CCCCC2)cc1,3,3,.,-6,0
Cc1ccc(S(=O)(=O)N(C)C[C@H]2Oc3ccc(NC(=O)Cc4ccccc4)cc3C(=O)N([C@@H](C)CO)C[C@H]2C)cc1,-1,0,.,-2,0
CC(=O)NC(C)c1nc2ccccc2n1CC(=O)N1C(C)CCCC1C (configuration not stated),-2,1,2,-4,44*
SMILES,ERp5 block,ERAP1 inh,PDI inh,S100A4 MyoIIA,FGF22 binding
O=C(NNC(=S)Nc1ccccc1)C1CC1,.,.,-1,.,.
O=C(c1cccc(F)c1)N1C[C@H]2[C@@H](c3ccccc31)[C@H](CO)N2C(=O)C1CC1,2,4,.,5,1
COc1cccc(S(=O)(=O)N2C[C@H](O)COC[C@@H]3O[C@@H](CC(=O)N4CCN(C)CC4)CC[C@H]32)c1,-5,0,.,-2,0
O=C(O)c1cc2nc3c(c(C(F)(F)F)n2n1)CCCC3,4,-1,-1,1,43*
Cn1ncc(Br)c1C(=O)NC1CCCCCCC1,-3,-1,-6,-4,0
CN(NS(=O)(=O)c1ccc(Cl)cc1)c1nc(C(F)(F)F)nc2ccccc12,1,-2,0,-12,44*
CCC(C(=O)NC(C)c1ccccc1)C(=O)NC(C)c1ccccc1 (configuration not stated),3,-2,4,0,0
COc1ccc(CNC(=O)C2CCN(S(=O)(=O)c3ccccc3)CC2)cc1,1,-1,6,-1,0
Cc1cc(C)nc(NC(=S)Nc2cccc(Cl)c2Cl)c1,9,-1,3,-3,0
O=C(Nc1nnc(-c2cccs2)o1)c1ccc(S(=O)(=O)N2CCOCC2)cc1,1,-2,1,6,44*
CC(C)C[C@@]12C(=O)N(c3cccc(Cl)c3)C(=O)N1[C@H](c1ccc(Cl)cc1)[C@@H]1C(=O)N(C3CCCCC3)C(=O)[C@@H]12,-2,0,-1,-1,1.6*
Cc1nn(CC(=O)NC2CCS(=O)(=O)C2)c(C)c1S(=O)(=O)N(C)C (configuration not stated),-3,-2,3,1,0
C[C@@H]1CN([C@H](C)CO)C(=O)c2cc(NS(=O)(=O)c3ccc(F)cc3)ccc2O[C@@H](C)CCCCO[C@@H]1CN(C)C(=O)c1ccccc1,-1,1,.,54,0
CC(C)(C)c1cc(N)n2nc(C(C)(C)C)cc2n1,3,-1,-6,-4,44*
COc1ccc(CNC(=O)C(C)c2ccc([N+](=O)[O-])cc2)cc1 (configuration not stated),6,10,-1,-1,0
Cc1noc(C)c1COc1ccc(C(=O)OCC(=O)NCCN2C(=O)CSC2=O)cc1,5,-7,2,0,44*
COc1cc(N2C(=O)C=CC2=O)ccc1N1C(=O)C=CC1=O,2,48*,8,4,0
Fc1ccccc1COc1ccc2ccccc2c1CNc1nn[nH]n1,0,2,3,3,43*
CNC(=O)C[C@@H]1C(=O)N(CCc2ccccc2)CC1(C)C,-1,-1,-3,-3,43*
COc1ccc(CCN(Cc2nc3ccccc3c(=O)[nH]2)C(=O)C2CC2)cc1,-1,5,1,-10,43*
C=CCOC(=O)C(=O)/C=C/c1ccc2c(c1)Cc1ccccc1-2,1,-1,-10,-9,0
O=C(COc1ccccc1[N+](=O)[O-])OCC(=O)c1ccc(Br)s1,-4,1,3,13,-1
COc1ccc(NC(=O)Nc2ccc3c(c2)[C@H]2C[C@@H](CC(=O)N[C@@H](C)c4ccccc4)O[C@@H](CO)[C@H]2O3)cc1,-4,0,.,-12,0
O=C(CC[C@H]1O[C@@H](n2cnc3c(NC(=O)c4ccccc4)ncnc32)[C@H](O)[C@@H]1O)N[C@@H](CO)c1ccccc1,2,7,.,0,0
Cc1cc(=O)[nH]c(NN=C2CCC(C(C)(C)C)CC2)n1 (configuration not stated),4,-5,-2,-3,44*
